{"source": "ChEMBL document CHEMBL1125672", "about": "“2-acetylpyridine thiosemicarbazones. 13. Derivatives with antifilarial activity” (1991)", "type_in_all_cases": "functional", "key": {"Onchocerca gutturosa [1]": {"test_system": "Onchocerca gutturosa", "assay": "Mean motility score for treated Onchocerca gutturosa involving LLCMK2 feeder cells at a concentration of 3.05*10e-8 M at 1 h", "summary_of_the_method": "(§1)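 One male O. gutturosa per well over LLCMK2 feeder cells in MEM with 10% heat-inactivated FCS, antibiotics and bicarbonate, 5% CO2; compound introduced in DMSO (≤0.016%, equal DMSO in controls). Motility scored 0 (immotile) to 10 (maximal control activity) every 30 min to 4.5 h, then at 1, 2, 3, 4 and 7 days.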"}, "Onchocerca gutturosa [2]": {"test_system": "Onchocerca gutturosa", "assay": "Mean motility score for treated Onchocerca gutturosa involving LLCMK2 feeder cells at a concentration of 3.05*10e-8 M at 2 h", "settings": "in the assay text read “3.05*10e-9 M” for “3.05*10e-8 M”", "summary_of_the_method": "as §1"}, "Onchocerca gutturosa [3]": {"test_system": "Onchocerca gutturosa", "assay": "Mean motility score for treated Onchocerca gutturosa involving LLCMK2 feeder cells at a concentration of 3.05*10e-8 M at 2.5 h", "settings": "in the assay text read “3.05*10e-9 M” for “3.05*10e-8 M”", "summary_of_the_method": "as §1"}, "Onchocerca gutturosa [4]": {"test_system": "Onchocerca gutturosa", "assay": "Colorimetric quantification of male Onchocerca gutturosa viability, expressed as % inhibition of formazan formation at 4.88*10e-8M conc. by using tetrazolium Dye MTT assay", "summary_of_the_method": "(§2)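 Single intact male O. gutturosa, cultured with LLCMK2 feeder cells in MEM + 10% heat-inactivated FCS (5% CO2), drug added from DMSO (≤0.016% DMSO in controls). MTT read after 168 h: worm in 0.5 mg/mL MTT, 30 min at 36.5 °C, formazan solubilized in DMSO 1 h at room temperature, absorbance 490 nm vs DMSO blank.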"}, "Onchocerca gutturosa [5]": {"test_system": "Onchocerca gutturosa", "assay": "Mean motility score for treated Onchocerca gutturosa involving LLCMK2 feeder cells at a concentration of 4.88*10e-8M at 1.5 h", "summary_of_the_method": "(§3)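 Single male O. gutturosa worms (obtained following abattoir slaughter) per well in Eagle's MEM with 10% heat-inactivated fetal calf serum, penicillin, streptomycin, amphotericin B and bicarbonate, over LLCMK2 feeder cells, 5% CO2 in air. Drug dissolved in DMSO; controls received matched DMSO ≤0.016%. Motility scored 0 (immotile) to 10 (maximum control activity) every 30 min to 4.5 h, then days 1, 2, 3, 4, 7.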"}, "Onchocerca gutturosa [6]": {"test_system": "Onchocerca gutturosa", "assay": "Mean motility score for treated Onchocerca gutturosa involving LLCMK2 feeder cells at a concentration of 4.88*10e-8M at 2 h", "summary_of_the_method": "as §3"}, "Onchocerca gutturosa [7]": {"test_system": "Onchocerca gutturosa", "assay": "Mean motility score for treated Onchocerca gutturosa involving LLCMK2 feeder cells at a concentration of 4.88*10e-8M at 24 h", "summary_of_the_method": "as §3"}, "Onchocerca gutturosa [8]": {"test_system": "Onchocerca gutturosa", "assay": "Mean motility score for treated Onchocerca gutturosa involving LLCMK2 feeder cells at a concentration of 4.88*10e-8M at 3 h", "summary_of_the_method": "as §3"}, "Onchocerca gutturosa [9]": {"test_system": "Onchocerca gutturosa", "assay": "Mean motility score for treated Onchocerca gutturosa involving LLCMK2 feeder cells at a concentration of 4.88*10e-8M at 4 h", "summary_of_the_method": "as §3"}, "Onchocerca gutturosa [10]": {"test_system": "Onchocerca gutturosa", "assay": "Mean motility score for treated Onchocerca gutturosa involving LLCMK2 feeder cells at a concentration of 4.88*10e-8M at 48 h", "summary_of_the_method": "as §3"}, "Onchocerca gutturosa [11]": {"test_system": "Onchocerca gutturosa", "assay": "Mean motility score for treated Onchocerca gutturosa involving LLCMK2 feeder cells at a concentration of 1.95*10e-8 M at 3.5 h", "settings": "in the assay text read “1.95*10e-7 M” for “1.95*10e-8 M”", "summary_of_the_method": "as §1"}, "Onchocerca gutturosa [12]": {"test_system": "Onchocerca gutturosa", "assay": "Mean motility score for treated Onchocerca gutturosa involving LLCMK2 feeder cells at a concentration of 3.1*10e-6 M at 4.5 h", "summary_of_the_method": "as §3"}, "Onchocerca gutturosa [13]": {"test_system": "Onchocerca gutturosa", "assay": "Mean motility score for treated Onchocerca gutturosa involving LLCMK2 feeder cells at a concentration of 1.95*10e-8 M at 2.5 h", "summary_of_the_method": "as §1"}, "Onchocerca gutturosa [14]": {"test_system": "Onchocerca gutturosa", "assay": "Mean motility score for treated Onchocerca gutturosa involving LLCMK2 feeder cells at a concentration of 3.1*10e-6 M at 2 h", "summary_of_the_method": "as §3"}, "Onchocerca gutturosa [15]": {"test_system": "Onchocerca gutturosa", "assay": "Mean motility score for treated Onchocerca gutturosa involving LLCMK2 feeder cells at a concentration of 3.1*10e-6 M at 24 h", "summary_of_the_method": "as §3"}, "Onchocerca gutturosa [16]": {"test_system": "Onchocerca gutturosa", "assay": "Mean motility score for treated Onchocerca gutturosa involving LLCMK2 feeder cells at a concentration of 3.1*10e-6 M at 4 h", "summary_of_the_method": "as §3"}, "Onchocerca gutturosa [17]": {"test_system": "Onchocerca gutturosa", "assay": "Colorimetric quantification of male Onchocerca gutturosa viability, expressed as % inhibition of formazan formation at 1.95*10e-7 M conc. by using tetrazolium Dye MTT assay", "summary_of_the_method": "as §2"}, "Acanthocheilonema viteae": {"test_system": "Acanthocheilonema viteae", "assay": "anti-filarial Activity was measured against Acanthocheilonema viteae in jirds at 100 mg/kg/day(5 days) dose", "summary_of_the_method": "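Jirds with established B. pahangi or A. viteae infections were given drug once daily for 5 days by subcutaneous injection, at the maximum tolerated dose and, where supply allowed, graded lower doses. Tolerance was first checked in noninfected jirds with a single 200 mg/kg oral or subcutaneous dose, watching 72 h for excessive weight loss or death. Macrofilarial suppression was the read-out.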"}, "Onchocerca gutturosa [18]": {"test_system": "Onchocerca gutturosa", "assay": "Mean motility score for treated Onchocerca gutturosa involving LLCMK2 feeder cells at a concentration of 3.05*10e-9 M at 0.5 h", "summary_of_the_method": "as §1"}, "Onchocerca gutturosa [19]": {"test_system": "Onchocerca gutturosa", "assay": "Colorimetric quantification of male Onchocerca gutturosa viability, expressed as % inhibition of formazan formation at 1.94*10e-7M conc. by using tetrazolium Dye MTT assay", "summary_of_the_method": "as §2"}, "Onchocerca gutturosa [20]": {"test_system": "Onchocerca gutturosa", "assay": "Mean motility score for treated Onchocerca gutturosa involving LLCMK2 feeder cells at a concentration of 5*10e-5 M at 168 h(O = IMMOTILE)", "summary_of_the_method": "as §3"}, "Onchocerca gutturosa [21]": {"test_system": "Onchocerca gutturosa", "assay": "Mean motility score for treated Onchocerca gutturosa involving LLCMK2 feeder cells at a concentration of 1.21*10e-8M at 0.5 h", "summary_of_the_method": "as §1"}, "Onchocerca gutturosa [22]": {"test_system": "Onchocerca gutturosa", "assay": "Mean motility score for treated Onchocerca gutturosa involving LLCMK2 feeder cells at a concentration of 1.21*10e-8M at 168 h", "summary_of_the_method": "as §1"}, "Onchocerca gutturosa [23]": {"test_system": "Onchocerca gutturosa", "assay": "Mean motility score for treated Onchocerca gutturosa involving LLCMK2 feeder cells at a concentration of 1.21*10e-8M at 2 h", "summary_of_the_method": "as §1"}, "Onchocerca gutturosa [24]": {"test_system": "Onchocerca gutturosa", "assay": "Mean motility score for treated Onchocerca gutturosa involving LLCMK2 feeder cells at a concentration of 1.21*10e-8M at 24 h", "summary_of_the_method": "as §1"}, "Onchocerca gutturosa [25]": {"test_system": "Onchocerca gutturosa", "assay": "Mean motility score for treated Onchocerca gutturosa involving LLCMK2 feeder cells at a concentration of 1.94*10e-7M at 0.5 h", "summary_of_the_method": "as §1"}, "Onchocerca gutturosa [26]": {"test_system": "Onchocerca gutturosa", "assay": "Mean motility score for treated Onchocerca gutturosa involving LLCMK2 feeder cells at a concentration of 1.94*10e-7M at 1 h", "summary_of_the_method": "as §1"}, "Onchocerca gutturosa [27]": {"test_system": "Onchocerca gutturosa", "assay": "Mean motility score for treated Onchocerca gutturosa involving LLCMK2 feeder cells at a concentration of 1.94*10e-7M at 48 h", "summary_of_the_method": "as §1"}}}
{"smiles": "C/C(=N\\NC(=S)N1CCCCCC1)c1ccccn1", "values": [{"measurement": "Motility", "setting": "Onchocerca gutturosa [1]", "result": 9}, {"measurement": "Motility", "setting": "Onchocerca gutturosa [2]", "result": 9.8}, {"measurement": "Motility", "setting": "Onchocerca gutturosa [3]", "result": 8.3}, {"measurement": "Inhibition", "setting": "Onchocerca gutturosa [4]", "result": 31.7, "unit": "%"}, {"measurement": "Motility", "setting": "Onchocerca gutturosa [5]", "result": 8.5}, {"measurement": "Motility", "setting": "Onchocerca gutturosa [6]", "result": 8.8}, {"measurement": "Motility", "setting": "Onchocerca gutturosa [7]", "result": 4}, {"measurement": "Motility", "setting": "Onchocerca gutturosa [8]", "result": 9}, {"measurement": "Motility", "setting": "Onchocerca gutturosa [9]", "result": 8.8}, {"measurement": "Motility", "setting": "Onchocerca gutturosa [10]", "result": 4}, {"measurement": "Motility", "setting": "Onchocerca gutturosa [11]", "result": 10}, {"measurement": "Motility", "setting": "Onchocerca gutturosa [12]", "result": 9.5}, {"measurement": "Motility", "setting": "Onchocerca gutturosa [13]", "result": 9.3}, {"measurement": "Motility", "setting": "Onchocerca gutturosa [14]", "result": 9.8}, {"measurement": "Motility", "setting": "Onchocerca gutturosa [15]", "result": 4}, {"measurement": "Motility", "setting": "Onchocerca gutturosa [16]", "result": 9}, {"measurement": "Inhibition", "setting": "Onchocerca gutturosa [17]", "result": 70.4, "unit": "%"}]}
{"smiles": "C/C(=N\\NC(S)=Nc1ccccc1N)c1ccccn1", "values": [{"measurement": "Suppression", "setting": "Acanthocheilonema viteae", "result": 100, "unit": "%"}, {"measurement": "Motility", "setting": "Onchocerca gutturosa [18]", "result": 8.8}, {"measurement": "Inhibition", "setting": "Onchocerca gutturosa [19]", "result": 84.8, "unit": "%"}, {"measurement": "Motility", "setting": "Onchocerca gutturosa [20]", "result": 0}, {"measurement": "Motility", "setting": "Onchocerca gutturosa [21]", "result": 9}, {"measurement": "Motility", "setting": "Onchocerca gutturosa [22]", "result": 1}, {"measurement": "Motility", "setting": "Onchocerca gutturosa [23]", "result": 3.3}, {"measurement": "Motility", "setting": "Onchocerca gutturosa [24]", "result": 9}, {"measurement": "Motility", "setting": "Onchocerca gutturosa [25]", "result": 9.8}, {"measurement": "Motility", "setting": "Onchocerca gutturosa [26]", "result": 9.8}, {"measurement": "Motility", "setting": "Onchocerca gutturosa [27]", "result": 4}]}
